Source: ChEMBL document CHEMBL5335820, “Novel quinolinepiperazinyl-aryltetrazoles targeting the blood stage of Plasmodium falciparum” (RSC Med Chem, 2024)
Activity calls are given as the source filed them. The rule behind the calls is not given here.

Columns and labels:
Type in all cases: functional, organism-based
Plasmodium falciparum [1] = assay: Antiplasmodial activity against chloroquine resistant schizont stage Plasmodium falciparum INDO infected in human erythrocytes assessed as prevention of schizont rupture at 4.30 uM incubated for 4 hrs by time-kill kinetics based FACS analysis; settings: Erythrocyte, dose 4.3 µM
How it was run: (§1)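 PfINDO early schizonts (32–36 h post-invasion) and late schizonts (42–45 h post-invasion) were exposed to 5.62 or 4.30 μM for up to 16 h, washed at 4 h intervals, then cultured drug-free to a total of 96 h. Parasitemia was counted by FACS on 10^5 cells at the end of the second cycle; schizont rupture was checked microscopically.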

Plasmodium falciparum [2] = assay: Antiplasmodial activity against chloroquine resistant schizont stage Plasmodium falciparum INDO infected in human erythrocytes assessed as decrease in parasitemia at 5.62 uM incubated for 4 hrs by time-kill kinetics based FACS analysis; settings: Erythrocyte; how it was run: as §1
Plasmodium falciparum [3] = assay: Synergistic antiplasmodial activity against multidrug-resistant Plasmodium falciparum Cam3.1R539T infected in human erythrocytes at 8 times IC50 concentration incubated for 72 hrs in presence of pyrimethamine by SYBR green I staining based fluorescence assay; settings: Erythrocyte
How it was run: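 P. falciparum Cam3.1R539T in O+ human erythrocytes, 1% parasitemia, 2% haematocrit. 8× IC50 stocks of test compound and standard drug were mixed at molar ratios 4:1, 3:2, 2:3 and 1:4, then serially diluted two-fold. Plates were incubated 72 h at 37 °C and read by SYBR Green I lysis. Controls were 0.4% DMSO (100% growth) and 4 μM chloroquine (0% growth). ΣFIC = FICA + FICB; <1 synergistic, 1.0–2.0 additive, >2.0 antagonistic.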

| SMILES | Activity (Plasmodium falciparum [1]) | Activity (Plasmodium falciparum [2]) | Activity (Plasmodium falciparum [3]) |
| --- | --- | --- | --- |
| O=C(Cn1nnc(-c2cccc([N+](=O)[O-])c2)n1)N1CCN(c2ccnc3cc(Cl)ccc23)CC1 | inactive | – | – |
| Clc1ccc2c(N3CCN(CCCn4nnc(-c5ccc(Br)cc5)n4)CC3)ccnc2c1 | – | Active | Active |
